# Results reported in the EternaBench riboswitch data.
# Test system: MS2 coat protein
# Assay: apparent Kd, MS2 coat protein; higher = weaker binding; RNA-MaP array; FMN 200 µM where present
# Summary of the method: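 Stalled E. coli RNA polymerase transcribed the designs on Illumina sequencing-chip clusters. SNAP-549-labelled MS2 coat protein was titrated from 0.7 or 1.5 nM, doubling to 3 µM, without and then with constant ligand, in 100 mM Tris-HCl pH 7.5, 80 mM KCl, 4 mM MgCl2, BSA, DTT, yeast tRNA and Tween-20. Per-cluster binding curves were fitted to green signal normalised to red-channel RNA signal and control-cluster median Fmax. The apparent Kd is the median of the filtered fits.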
# [1] = designed as: OFF switch for flavin mononucleotide, no ligand
# [2] = ligand present: flavin mononucleotide, designed as: OFF switch for flavin mononucleotide
# [3] = designed as: ON switch for flavin mononucleotide, no ligand
# [4] = ligand present: flavin mononucleotide, designed as: ON switch for flavin mononucleotide
sequence,measurement,setting,value
GCCAGUUAUGUAGGAUAUGCGAGGCGAGCCUGAGCAGAAGGACAUGAGGAUCACCCAUGUAUUGCGGUUUAAGUUCAGAUCGCU,apparent Kd,[1],17.6 nM
same,apparent Kd,[2],23.4 nM
AUUUUACAUGAGGAUCACCCAUGUUUUGGCGGGUCAGGAUAUAGAUCGGAUGAGUUCUGUCUAGAAGGGACAUGUA,apparent Kd,[3],77.5 nM
same,apparent Kd,[4],71.6 nM
ACACGACAUGAGGAUCACCCAUGUGAGGAUAUCGAACUCAACUAAGCACAAAGUAACCCGAGAAGGCACACAAU,apparent Kd,[1],25.1 nM
same,apparent Kd,[2],24.1 nM
GACAUCGCAGGAUAUUAUUGUUUGUACAUGAGGAUCACCCAUGUUAAUUGGGUUAGUGUUUAAGAAGGGCGGUGUC,apparent Kd,[1],1340 nM
same,apparent Kd,[2],901 nM
GCAGCAAUCUAAUACAUGAGGAUCACCCAUGUCGAGAGAUAUGAGGAUAUGCAUCUGAAGAAGAUGCAGAAGGCAUUGUGCUGC,apparent Kd,[3],10.7 nM
same,apparent Kd,[4],6.48 nM
UUAGCAACAUGAGGAUCACCCAUGUAGGAUAUCGCUAUUGUAAUCAUGAAACAUGAUUACAAUAGCGAGAAGGACAUAUGCUAG,apparent Kd,[1],9.88 nM
same,apparent Kd,[2],10.7 nM
UUGGACUACGUAGGAUAUGUAGGAUAUUCCUACAUGAGGAUCACCCAUGUUAGCAUGGAAGAAGGACAGAAGGACGUGGUCCAU,apparent Kd,[3],1360 nM
same,apparent Kd,[4],15.8 nM
UAUUAAACAUAGGAUAUCGAAUAAAUCAUUUAACGAGAAGGAUGAACAUGAGGAUCACCCAUGUGGUAUCAUGG,apparent Kd,[1],246 nM
same,apparent Kd,[2],256 nM
AGCUGUGGCCGAGGAUAUCUACUAAUCCAAACCGAAAUAUAAUCGGACAUGAGGAUCACCCAUGUAGAGAAGGCGGUCUCAGCA,apparent Kd,[1],254 nM
same,apparent Kd,[2],410 nM
CGCUACGUUUCGUAGCAGCUAGGUGAGGAUAUUCAAUUUUUCACAUGAGGAUCACCCAUGUAUGUGAAGAAGGCGCCUAGAAAU,apparent Kd,[3],10.7 nM
same,apparent Kd,[4],4.96 nM
AACAGUACAGGAUAUACAUGAGGAUCACCCAUGUGAGAAUUAAGUGGCGUACCACUAUGUAGAAGGGUACUGGA,apparent Kd,[1],103 nM
same,apparent Kd,[2],225 nM
AAAAUGUGAGGAUAUCAGGUGUGCUAGAGAACUGGUACAUCUGAGAAGGCACAUGAGGAUCACCCAUGUUCUUC,apparent Kd,[1],34.6 nM
same,apparent Kd,[2],156 nM
AUGGUUCGAUUAGGAUAUUAUAGAUUGAAUAGUAUGAUUUACAUGAGGAUCACCCAUGUUACAUAUAAGAAGGAAUCGAAUCAU,apparent Kd,[1],20.1 nM
same,apparent Kd,[2],11.6 nM
AAUUCACAUGAGGAUCACCCAUGUCAGGAUAUGCUGACGCGGGUUUCGGUGCGUGUUGGCAGAAGGGACAGCUA,apparent Kd,[1],193 nM
same,apparent Kd,[2],204 nM
UGUUGUAUUACAGGAUAUCUAUGAUUUUUAUAUAGAGAAGGGUAUUCACAUGAGGAUCACCCAUGUAUAUACGAGGAAGUUGUG,apparent Kd,[3],49 nM
same,apparent Kd,[4],56 nM
CAGUACUGAGGAUAUACAUGAGGAUCACCCAUGUGCUCGAAGUAGGAUACUACUAUUAGUAGAAGGCAGUACUG,apparent Kd,[1],16.1 nM
same,apparent Kd,[2],76.8 nM
AAGAGAAGAACUGAGGAUAUCAGGGAUGGUACAUGAGGAUCACCCAUGUUGGCAAGCGAAGAAACUGAGAAGGCAGAGAAGAAGAA,apparent Kd,[3],80.3 nM
same,apparent Kd,[4],48.1 nM
UCAUCAACGGGCGGGUCGGUUGGACAUGAGGAUCACCCAUGUAGAAGGACCGGUGGACUCCGCCGGUAGGAUAUACAUUUGGUG,apparent Kd,[1],41.6 nM
same,apparent Kd,[2],30.1 nM
UGGUACUAGGGAGGAUAUGGGAAGAUACAUGAGGAUCACCCAUGUUUAAGAAGGCCGAGAGGCAACUAGAAGGCCCUAGUACCU,apparent Kd,[3],396 nM
same,apparent Kd,[4],16 nM
GGCCCACAUGAGGAUCACCCAUGUGAGGAUAUGUUAGUUUCGGCGAAAGCCGAAAUUAACAGAAGGCACAGGCC,apparent Kd,[1],11.7 nM
same,apparent Kd,[2],13.6 nM
UGACCCUGGAAGAGUGUUUAGACAUGAGGAUCACCCAUGUCUGAGGAUAUGCGGCAUCAAUAACAGCAGAAGGCAGACUUGGGU,apparent Kd,[1],239 nM
same,apparent Kd,[2],32.7 nM
CGAAAUGAUAGAGGAUAUGUUAUACAUGAGGAUCACCCAUGUUUAAUGGGAUUAAUAAAUAUCUUACAGAAGGCUAUUCAAUCG,apparent Kd,[1],32 nM
same,apparent Kd,[2],20.7 nM
AGGUCAACCACAGGAUAUGGCUAGCAUAGCUAGCCAGAAGGGUGGUCAUUUCCAUGUAAAUACAUGAGGAUCACCCAUGUAUCC,apparent Kd,[3],126 nM
same,apparent Kd,[4],41.1 nM
